# Biological target: RAF proto-oncogene serine/threonine-protein kinase (Homo sapiens, UniProt P04049)
# Assay: Inhibition of human cRAF using [gamma-33P-ATP] as a substrate by scintillation counting
# Method in brief: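 Recombinant human c-RAF (5–10 mU) in 25 mM Tris pH 7.5 with 0.02 mM EGTA, 10 mM Mg acetate and 0.66 mg/mL myelin basic protein as phosphoacceptor; started by adding MgATP mix containing [γ-33P]ATP (approx. 500 cpm/pmol). Incubated 40 min at room temperature, stopped with 3% phosphoric acid, spotted on P30 filtermat, washed, dried and counted by scintillation.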
# RAF proto-oncogene serine/threonine-protein kinase, sequence (P04049 whole entry): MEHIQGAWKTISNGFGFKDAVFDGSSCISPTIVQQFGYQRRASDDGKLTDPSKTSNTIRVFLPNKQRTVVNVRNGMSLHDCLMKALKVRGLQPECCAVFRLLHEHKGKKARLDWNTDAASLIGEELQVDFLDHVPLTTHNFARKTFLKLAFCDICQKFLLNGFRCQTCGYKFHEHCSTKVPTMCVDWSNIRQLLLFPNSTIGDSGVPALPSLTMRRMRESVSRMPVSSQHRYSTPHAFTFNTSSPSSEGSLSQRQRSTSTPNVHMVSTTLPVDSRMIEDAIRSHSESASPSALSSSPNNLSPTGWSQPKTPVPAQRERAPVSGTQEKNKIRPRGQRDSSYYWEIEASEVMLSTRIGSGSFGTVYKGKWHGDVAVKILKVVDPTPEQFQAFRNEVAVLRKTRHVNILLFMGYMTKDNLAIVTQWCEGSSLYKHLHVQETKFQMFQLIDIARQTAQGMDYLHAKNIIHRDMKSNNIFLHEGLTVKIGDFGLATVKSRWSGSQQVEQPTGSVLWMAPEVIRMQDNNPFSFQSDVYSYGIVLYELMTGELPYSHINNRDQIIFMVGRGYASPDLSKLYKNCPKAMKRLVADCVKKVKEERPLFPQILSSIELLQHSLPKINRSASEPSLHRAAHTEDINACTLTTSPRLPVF
row,Structure (SMILES),IC50 [µM]
1,CNC(=O)c1cc2ccc(CCNC(=O)Nc3cccc(C(F)(F)F)c3)cc2cn1,0.36
2,CNC(=O)c1cc2ccc(CCNC(=O)Nc3cccc(OC(F)(F)F)c3)cc2cn1,0.26
3,CNC(=O)c1cc2ccc(CCNC(=O)Nc3ccc(C(F)(F)F)cc3)cc2cn1,0.37
4,CNC(=O)c1cc2ccc(CCNC(=O)Nc3cc(C(F)(F)F)ccc3F)cc2cn1,0.25
5,CNC(=O)c1cc2ccc(CCNC(=O)Nc3cc(C(F)(F)F)ccc3OCCN(C)C)cc2cn1,0.45
6,CNC(=O)c1cc2ccc(CCNC(=O)Nc3cc(C(F)(F)F)c(Cl)cc3OCCN(C)C)cc2cn1,0.34
7,CNC(=O)c1nc2ccc(CCNC(=O)Nc3cc(C(F)(F)F)ccc3OC)cc2[nH]1,0.34
8,COC(=O)Nc1nc2ccc(CCNC(=O)Nc3cc(C(F)(F)F)ccc3OC)cc2[nH]1,0.81
9,CNC(=O)c1nc2ccc(CCNC(=O)Nc3ccc(Cl)c(C(F)(F)F)c3)cc2[nH]1,0.28
10,COC(=O)Nc1nc2ccc(CCNC(=O)Nc3ccc(Cl)c(C(F)(F)F)c3)cc2[nH]1,0.66
11,CC(=O)Nc1nc2ccc(CCNC(=O)Nc3cccc(C(F)(F)F)c3)cc2[nH]1,0.48
12,CC(=O)Nc1nc2ccc(CCNC(=O)Nc3ccc(Cl)c(Cl)c3)cc2[nH]1,0.48
13,CC(=O)Nc1nc2ccc(CCNC(=O)Nc3ccc(C)c(Cl)c3)cc2[nH]1,0.53
14,COc1cc(Cl)c(C)cc1NC(=O)NCCc1ccc2nc(NC(C)=O)[nH]c2c1,0.32
15,CNCCOc1ccc(C)cc1NC(=O)NCCc1ccc2nc(NC(C)=O)[nH]c2c1,0.58
16,CNCCOc1cc(Cl)c(C)cc1NC(=O)NCCc1ccc2nc(NC(C)=O)[nH]c2c1,0.49
17,CC(=O)Nc1nc2ccc(CCNC(=O)Nc3cc(C)c(Cl)cc3OCCN)cc2[nH]1,0.55
18,CC(=O)Nc1nc2ccc(CCNC(=O)Nc3cc(C(F)(F)F)ccc3OCCN)cc2[nH]1,0.25

# Compounds with a lower IC50, results first:
row,IC50 [µM],Structure (SMILES)
1,0.19,CNC(=O)c1cc2ccc(CCNC(=O)Nc3cc(C)c(Cl)cc3OC)cc2cn1
2,0.2,CNC(=O)c1cc2ccc(CCNC(=O)Nc3cccc(S(=O)(=O)C(F)(F)F)c3)cc2cn1
3,0.2,CNC(=O)c1cc2ccc(CCNC(=O)Nc3ccc(C)c(C(F)(F)F)c3)cc2cn1
4,0.16,CNC(=O)c1cc2ccc(CCNC(=O)Nc3ccc(Cl)c(C(F)(F)F)c3)cc2cn1
5,0.24,CNC(=O)c1cc2ccc(CCNC(=O)Nc3ccc(F)c(C(F)(F)F)c3)cc2cn1
6,0.12,CNC(=O)c1cc2ccc(CCNC(=O)Nc3cc(C(F)(F)F)ccc3OC)cc2cn1
7,0.11,CNC(=O)c1cc2ccc(CCNC(=O)Nc3cc(Cl)c(C)cc3OC)cc2cn1
8,0.08,CNC(=O)c1cc2ccc(CCNC(=O)Nc3cc(C(F)(F)F)c(Cl)cc3OC)cc2cn1
9,0.17,COc1ccc(C(F)(F)F)cc1NC(=O)NCCc1ccc2nc(NC(C)=O)[nH]c2c1
10,0.14,CC(=O)Nc1nc2ccc(CCNC(=O)Nc3ccc(Cl)c(C(F)(F)F)c3)cc2[nH]1
11,0.19,COc1cc(C)c(Cl)cc1NC(=O)NCCc1ccc2nc(NC(C)=O)[nH]c2c1
12,0.21,CNCCOc1ccc(C(F)(F)F)cc1NC(=O)NCCc1ccc2nc(NC(C)=O)[nH]c2c1
13,0.23,CNCCOc1cc(Cl)c(C(F)(F)F)cc1NC(=O)NCCc1ccc2nc(NC(C)=O)[nH]c2c1
14,0.18,CC(=O)Nc1nc2ccc(CCNC(=O)Nc3cc(C(F)(F)F)c(Cl)cc3OCCN)cc2[nH]1
15,0.23,CC(=O)Nc1nc2ccc(CCNC(=O)Nc3cc(C(F)(F)F)ccc3OCC3CCCN3)cc2[nH]1 (stereo not drawn)

# Reference: ChEMBL document CHEMBL1759847, “Design and synthesis of isoquinolines and benzimidazoles as RAF kinase inhibitors” (Bioorg Med Chem Lett, 2011)
